Experimental findings from ChEMBL document CHEMBL3868617, “Synthesis, COX-1/2 inhibition activities and molecular docking study of isothiazolopyridine derivatives” (Bioorg Med Chem, 2017) are described below.

Where only a bound is given, the exact number is not on record here.

The target in assay [1] is T1, Prostaglandin G/H synthase 1 (Homo sapiens, UniProt P23219). In words: Increase in COX-1 (unknown origin) enzyme activity using arachidonic acid as substrate preincubated for 10 mins followed by substrate addition in presence of TMPD by spectrophotometric analysis relative to control. In a few lines: (§1)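 COX-1 in 0.1 M Tris-HCl pH 8.0 with heme; colorimetric read of TMPD oxidation at 590 nm after arachidonic acid starts the reaction. Activity is taken at 10 min of incubation with compound and given as E/E0 against enzyme with solvent only (methanol, ethanol or DMSO). Triplicates; paired t test.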

For assay [2], the target named is T2, Prostaglandin G/H synthase 2 (Homo sapiens, UniProt P35354).
T2 sequence (P35354 whole entry): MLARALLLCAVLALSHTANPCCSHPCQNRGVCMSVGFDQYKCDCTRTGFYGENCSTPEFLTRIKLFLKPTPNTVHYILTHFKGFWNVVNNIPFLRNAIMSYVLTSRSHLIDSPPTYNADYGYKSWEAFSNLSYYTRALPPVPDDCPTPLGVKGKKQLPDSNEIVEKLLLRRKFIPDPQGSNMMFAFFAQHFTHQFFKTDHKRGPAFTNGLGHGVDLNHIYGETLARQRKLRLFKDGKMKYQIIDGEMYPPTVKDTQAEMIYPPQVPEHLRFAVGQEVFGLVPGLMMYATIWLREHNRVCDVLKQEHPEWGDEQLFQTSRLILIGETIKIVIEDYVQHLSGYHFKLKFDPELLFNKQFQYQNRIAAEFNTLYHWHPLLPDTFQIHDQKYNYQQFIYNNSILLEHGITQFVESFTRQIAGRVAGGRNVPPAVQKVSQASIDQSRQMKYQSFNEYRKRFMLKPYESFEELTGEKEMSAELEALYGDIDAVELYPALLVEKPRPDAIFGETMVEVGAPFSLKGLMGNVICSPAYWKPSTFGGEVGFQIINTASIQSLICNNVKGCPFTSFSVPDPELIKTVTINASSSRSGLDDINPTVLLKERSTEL
The assay can be described thus: Inhibition of COX-2 (unknown origin) using arachidonic acid as substrate preincubated for 2 mins followed by substrate addition in presence of TMPD by spectrophotometric analysis relative to control.

In assay [3] the target is T1, Prostaglandin G/H synthase 1. The assay can be described thus: Inhibition of COX-1 (unknown origin) using arachidonic acid as substrate preincubated for 2 mins followed by substrate addition in presence of TMPD by spectrophotometric analysis. In a few lines: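 COX-1 with heme in 0.1 M Tris-HCl pH 8.0; arachidonic acid starts the reaction and the TMPD oxidation rate is read at 590 nm over 2 min.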

For assay [4] the target is unchanged. In words: Inhibition of COX-1 (unknown origin) using arachidonic acid as substrate preincubated for 10 mins followed by substrate addition in presence of TMPD by spectrophotometric analysis relative to control. In a few lines:
as §1

Assay [5] concerns Mus musculus. In words: Antinociceptive activity in Swiss albino mouse assessed as reduction in phenylbenzoquinone-induced abdominal constrictions at 1.8 to 7.8 mg/kg, ip pretreated for 25 mins followed by phenylbenzoquinone treatment measured after 5 mins by writhing test. Format: functional, Abdomen. The arrangement: scale not given: the % may be the effect or the level left. In general terms: In writhing tests, fewer writhes than in controls are read as antinociception.

As a reminder, the inhibition is the drop in the measured response relative to a control, in per cent.

T1 sequence (P23219 whole entry): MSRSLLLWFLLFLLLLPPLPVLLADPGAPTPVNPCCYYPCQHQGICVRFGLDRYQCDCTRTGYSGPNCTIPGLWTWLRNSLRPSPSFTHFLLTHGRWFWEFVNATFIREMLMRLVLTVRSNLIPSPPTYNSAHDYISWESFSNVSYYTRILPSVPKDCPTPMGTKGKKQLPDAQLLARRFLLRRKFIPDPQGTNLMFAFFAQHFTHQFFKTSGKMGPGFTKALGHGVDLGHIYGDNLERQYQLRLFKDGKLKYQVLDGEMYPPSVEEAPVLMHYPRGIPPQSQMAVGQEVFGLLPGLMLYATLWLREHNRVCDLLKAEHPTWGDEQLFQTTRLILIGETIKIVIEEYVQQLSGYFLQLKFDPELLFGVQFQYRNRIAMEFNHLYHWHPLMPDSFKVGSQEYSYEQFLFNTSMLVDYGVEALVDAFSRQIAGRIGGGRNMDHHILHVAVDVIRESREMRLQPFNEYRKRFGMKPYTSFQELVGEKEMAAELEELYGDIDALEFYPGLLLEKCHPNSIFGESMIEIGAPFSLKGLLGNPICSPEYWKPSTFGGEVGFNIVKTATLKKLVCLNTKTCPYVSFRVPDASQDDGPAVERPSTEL

On to `CN1C(C(=O)Nc2ccccn2)=C(O)c2ccccc2S1(=O)=O`, for which the Activity in assay [1] came to 11%.

With `Cc1cc(C)c2c(=O)n(CN(C)CCNc3ccccc3)sc2n1`, the IC50 in assay [2] (read-out: IC50) was 494 µM; in assay [2] (read-out: pIC50 (converted)), 5250 µM; in assay [3] (read-out: IC50) it was 219 µM. For the same molecule, in assay [4], the inhibition lay within 18 to 30%. The Activity in assay [5] is reported as >50%.

As for `Cc1cc(C)c2c(=O)n(CN3CCN(c4ccccc4F)CC3)sc2n1`, the IC50 is 1260 µM in assay [2] (read-out: pIC50 (converted)), 156 µM in assay [3] (read-out: IC50) and 141 µM in assay [3] (read-out: pIC50 (converted)). Further, the inhibition lay in the range of 25 to 40% in assay [3] and 18 to 30% in assay [4]. For the same molecule, in assay [5], the Activity is >50%.

`CCC(C(=O)N1CCN(c2ccccc2)CC1)n1sc2nc(C)cc(C)c2c1=O` (stereo unspecified): the results for the IC50 in assay [2] (read-out: IC50), in assay [3] (read-out: IC50) and in assay [3] (read-out: pIC50 (converted)) were 344 µM, 154 µM and 138 µM, respectively. Further, the inhibition lay within 25 to 40% in assay [3] and 18 to 30% in assay [4].

With `Cc1cc(C)c2c(OC(C)C(=O)O)nsc2n1` (stereo unspecified), the IC50 in assay [2] (read-out: IC50) is 327 µM; in assay [3] (read-out: IC50), 229 µM. The inhibition in assay [3] fell in the range of 25 to 40%.

As for `Cc1cc(C)c2c(=O)n(CCCC(=O)O)sc2n1`, the IC50 in assay [2] (read-out: IC50) is 302 µM; in assay [3] (read-out: IC50) it was 235 µM. Moreover, the inhibition in assay [3] fell in the range of 25 to 40%.

For `Cc1cc(C)c2c(=O)n(CCC(=O)N3CCN(c4cccc(Cl)c4)CC3)sc2n1`, the IC50 was determined as 388 µM in assay [2] (read-out: IC50) and 242 µM in assay [3] (read-out: IC50).

With `O=C(CCn1sc2ccccc2c1=O)N1CCN(c2cccc(Cl)c2)CC1`, the IC50 in assay [2] (read-out: IC50) is 130 µM; in assay [3] (read-out: IC50), 331 µM; in assay [3] (read-out: pIC50 (converted)), 302 µM.

On to `COc1cc2c(cc1OC)CN(C(=O)CCn1sc3nc(C)cc(C)c3c1=O)CC2`, for which the IC50 in assay [2] (read-out: IC50) is 303 µM; in assay [2] (read-out: pIC50 (converted)), 288 µM; in assay [3] (read-out: IC50), 497 µM.

`Cc1cc(C)c2c(=O)n(CCC(=O)N3CCN(c4ccccc4)CC3)sc2n1`: the IC50 turned out to be 368 µM in assay [2] (read-out: IC50) and 207 µM in assay [3] (read-out: IC50). For the same molecule, the inhibition in assay [3] lay in the range of 25 to 40%; in assay [4], 18 to 30%.

Turning to `Cc1cc(C)c2c(=O)n(CN3CCN(C4CCCCC4)CC3)sc2n1`, the values for the IC50 in assay [2] (read-out: IC50) and in assay [3] (read-out: pIC50 (converted)) were 359 µM and 372 to 661 µM, respectively. Also, the Activity was >50% in assay [5] and 3 to 7% in assay [1].

For the molecule `Cc1cc(C)c2c(=O)n(CCCC(=O)N3CCN(c4cccc(Cl)c4)CC3)sc2n1`, the IC50 in assay [3] (read-out: IC50) is 722 µM.

As to `Cc1cc(C)c2c(OCCCC(=O)N3CCN(c4ccccc4)CC3)nsc2n1`, in assay [3] (read-out: pIC50 (converted)), the IC50 is 1550 µM. For the same molecule, the Activity in assay [1] was in the range of 3 to 7%.

`Cc1cc(C)c2c(OCCCC(=O)O)nsc2n1`: the IC50 was 269 µM in assay [2] (read-out: IC50), 245 µM in assay [2] (read-out: pIC50 (converted)) and 248 µM in assay [3] (read-out: IC50). Further, the inhibition in assay [3] was 25 to 40%.

As to `Cc1cc(C)c2c(=O)n(CCCC(=O)N3CCN(c4ccccc4)CC3)sc2n1`, the IC50 in assay [2] (read-out: IC50) was determined as 459 µM; in assay [3] (read-out: IC50) it was 349 µM.

With `Cc1cc(C)c2c(=O)n(CC(=O)N3CCN(c4cccc(Cl)c4)CC3)sc2n1`, the IC50 stood at 605 µM in assay [2] (read-out: IC50) and 375 µM in assay [3] (read-out: IC50).

With `Cc1cc(C)c2c(OCCCC(=O)N3CCN(c4cccc(Cl)c4)CC3)nsc2n1`, the results for the IC50 in assay [2] (read-out: pIC50 (converted)), in assay [3] (read-out: IC50) and in assay [3] (read-out: pIC50 (converted)) were 4570 µM, 818 µM and 380 µM, respectively.

Turning to `Cc1cc(C)c2c(=O)n(CCCN3CCN(c4cccc(Cl)c4)CC3)sc2n1`, the IC50 is 816 µM in assay [3] (read-out: IC50) and 513 to 525 µM in assay [3] (read-out: pIC50 (converted)). Besides, in assay [5], the Activity is >50%.
